Test results taken from ChEMBL document CHEMBL5303300, “EUbOPEN Chemogenomics Library - Multiplex” (2023).
Values joined by “and” are separate entries in the source; they are usually repeats but may differ in a detail not shown here. Equal values may be shown once.

Test system: Fibroblast
Assay: Multiplex assay against human fibroblast
Assay type: toxicity, cell-based
Details: number of replicates 2
Method in brief: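 Cells stained live at seeding with Hoechst33342, BioTracker Green Microtubule Cytoskeleton Dye, MitoTracker Red and Annexin V Alexa Fluor 680 were imaged on a CQ1 microscope at 37°C and 5% CO2 after compound addition. Their classification by CellPathfinder machine-learning gating ran from Hoechst high-intensity objects versus normal cells, to healthy, pyknosed or fragmented nuclei among normal cells, to mitotic or apoptotic among pyknosed cells. Tubulin, mitochondrial-mass and membrane-permeability phenotypes are per cents of healthy-nucleus cells.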

[1] = 12 h, 1 µM, compound concentration 1 uM
[2] = 12 h, 10 µM, compound concentration 10 uM
[3] = 24 h, 1 µM, compound concentration 1 uM
[4] = 24 h, 10 µM, compound concentration 10 uM
[5] = 48 h, 1 µM, compound concentration 1 uM
[6] = 48 h, 10 µM, compound concentration 10 uM

SMILES: CCNc1ccc(-c2nn(-c3ccccc3C)c3c2C(C)Cc2nc(NC(=O)OC)sc2-3)cn1.O=C(O)C(F)(F)F (configuration not stated)
- Population Apoptotic (%) [1]: 34% and 35%
- Population Fragmented Nuclei (%) [1]: 22% and 27%
- Population Healthy Nuclei (%) [1]: 60% and 57%
- Population Hoechst High Intensity Objects (%) [1]: 0%
- Population Membrane Permeable-Phenotype (%) [1]: 5% and 3%
- Population Mitochondria Different-Phenotype (%) [1]: 0% and 3%
- Population Mitotic Cells (%) [1]: 65%
- Population Normal (%) [1]: 100%
- Population Pyknosed Nuclei (%) [1]: 17% and 14%
- Population Tubulin-Different-Phenotype (%) [1]: 35% and 27%
- Total Cell Count [1]: 255 and 278
- Population Apoptotic (%) [2]: 43% and 57%
- Population Fragmented Nuclei (%) [2]: 15% and 26%
- Population Healthy Nuclei (%) [2]: 66% and 61%
- Population Hoechst High Intensity Objects (%) [2]: 0% and 1%
- Population Membrane Permeable-Phenotype (%) [2]: 17% and 10%
- Population Mitochondria Different-Phenotype (%) [2]: 6% and 12%
- Population Mitotic Cells (%) [2]: 56% and 42%
- Population Normal (%) [2]: 100% and 98%
- Population Pyknosed Nuclei (%) [2]: 18% and 12%
- Population Tubulin-Different-Phenotype (%) [2]: 87% and 86%
- Total Cell Count [2]: 216 and 211
- Population Apoptotic (%) [3]: 40% and 46%
- Population Fragmented Nuclei (%) [3]: 20% and 17%
- Population Healthy Nuclei (%) [3]: 64% and 70%
- Population Hoechst High Intensity Objects (%) [3]: 0%
- Population Membrane Permeable-Phenotype (%) [3]: 4% and 3%
- Population Mitochondria Different-Phenotype (%) [3]: 2% and 4%
- Population Mitotic Cells (%) [3]: 60% and 53%
- Population Normal (%) [3]: 100% and 99%
- Population Pyknosed Nuclei (%) [3]: 15% and 12%
- Population Tubulin-Different-Phenotype (%) [3]: 35% and 28%
- Total Cell Count [3]: 225 and 233
- Population Apoptotic (%) [4]: 62% and 68%
- Population Fragmented Nuclei (%) [4]: 21% and 27%
- Population Healthy Nuclei (%) [4]: 62% and 65%
- Population Hoechst High Intensity Objects (%) [4]: 0%
- Population Membrane Permeable-Phenotype (%) [4]: 9% and 8%
- Population Mitochondria Different-Phenotype (%) [4]: 12%
- Population Mitotic Cells (%) [4]: 37% and 31%
- Population Normal (%) [4]: 99% and 100%
- Population Pyknosed Nuclei (%) [4]: 16% and 7%
- Population Tubulin-Different-Phenotype (%) [4]: 88%
- Total Cell Count [4]: 195 and 209
- Population Apoptotic (%) [5]: 58% and 20%
- Population Fragmented Nuclei (%) [5]: 13% and 15%
- Population Healthy Nuclei (%) [5]: 77% and 78%
- Population Hoechst High Intensity Objects (%) [5]: 0%
- Population Membrane Permeable-Phenotype (%) [5]: 5% and 2%
- Population Mitochondria Different-Phenotype (%) [5]: 2% and 0%
- Population Mitotic Cells (%) [5]: 41% and 80%
- Population Normal (%) [5]: 100% and 99%
- Population Pyknosed Nuclei (%) [5]: 8% and 6%
- Population Tubulin-Different-Phenotype (%) [5]: 26% and 18%
- Total Cell Count [5]: 208 and 225
- Population Apoptotic (%) [6]: 84% and 76%
- Population Fragmented Nuclei (%) [6]: 15% and 19%
- Population Healthy Nuclei (%) [6]: 65% and 64%
- Population Hoechst High Intensity Objects (%) [6]: 0%
- Population Membrane Permeable-Phenotype (%) [6]: 5% and 3%
- Population Mitochondria Different-Phenotype (%) [6]: 19% and 22%
- Population Mitotic Cells (%) [6]: 15% and 24%
- Population Normal (%) [6]: 100%
- Population Pyknosed Nuclei (%) [6]: 18% and 15%
- Population Tubulin-Different-Phenotype (%) [6]: 87% and 90%
- Total Cell Count [6]: 169 and 157

SMILES: Cc1cc(NC(=O)c2cccc(NC(=O)/C=C/CN(C)C)c2)ccc1Nc1nccc(-c2cccnc2)n1
- Population Apoptotic (%) [1]: 39% and 33%
- Population Fragmented Nuclei (%) [1]: 12% and 17%
- Population Healthy Nuclei (%) [1]: 63% and 56%
- Population Hoechst High Intensity Objects (%) [1]: 0%
- Population Membrane Permeable-Phenotype (%) [1]: 9% and 11%
- Population Mitochondria Different-Phenotype (%) [1]: 0% and 1%
- Population Mitotic Cells (%) [1]: 60% and 66%
- Population Normal (%) [1]: 100%
- Population Pyknosed Nuclei (%) [1]: 24% and 25%
- Population Tubulin-Different-Phenotype (%) [1]: 18% and 11%
- Total Cell Count [1]: 190 and 197
- Population Apoptotic (%) [2]: 48% and 33%
- Population Fragmented Nuclei (%) [2]: 4% and 10%
- Population Healthy Nuclei (%) [2]: 53% and 56%
- Population Hoechst High Intensity Objects (%) [2]: 0%
- Population Membrane Permeable-Phenotype (%) [2]: 7% and 14%
- Population Mitochondria Different-Phenotype (%) [2]: 8% and 2%
- Population Mitotic Cells (%) [2]: 51% and 66%
- Population Normal (%) [2]: 100% and 99%
- Population Pyknosed Nuclei (%) [2]: 41% and 33%
- Population Tubulin-Different-Phenotype (%) [2]: 77% and 50%
- Total Cell Count [2]: 130 and 219
- Population Apoptotic (%) [3]: 47% and 40%
- Population Fragmented Nuclei (%) [3]: 22% and 24%
- Population Healthy Nuclei (%) [3]: 54% and 52%
- Population Hoechst High Intensity Objects (%) [3]: 0%
- Population Membrane Permeable-Phenotype (%) [3]: 5% and 3%
- Population Mitochondria Different-Phenotype (%) [3]: 0% and 2%
- Population Mitotic Cells (%) [3]: 52% and 59%
- Population Normal (%) [3]: 100%
- Population Pyknosed Nuclei (%) [3]: 23%
- Population Tubulin-Different-Phenotype (%) [3]: 21% and 13%
- Total Cell Count [3]: 230 and 222
- Population Apoptotic (%) [4]: 53% and 39%
- Population Fragmented Nuclei (%) [4]: 11%
- Population Healthy Nuclei (%) [4]: 36% and 51%
- Population Hoechst High Intensity Objects (%) [4]: 0%
- Population Membrane Permeable-Phenotype (%) [4]: 6% and 7%
- Population Mitochondria Different-Phenotype (%) [4]: 18% and 13%
- Population Mitotic Cells (%) [4]: 46% and 60%
- Population Normal (%) [4]: 99%
- Population Pyknosed Nuclei (%) [4]: 51% and 36%
- Population Tubulin-Different-Phenotype (%) [4]: 81% and 63%
- Total Cell Count [4]: 118 and 221
- Population Apoptotic (%) [5]: 68% and 75%
- Population Fragmented Nuclei (%) [5]: 24% and 29%
- Population Healthy Nuclei (%) [5]: 62% and 60%
- Population Hoechst High Intensity Objects (%) [5]: 0%
- Population Membrane Permeable-Phenotype (%) [5]: 6% and 4%
- Population Mitochondria Different-Phenotype (%) [5]: 1% and 0%
- Population Mitotic Cells (%) [5]: 31% and 25%
- Population Normal (%) [5]: 100% and 99%
- Population Pyknosed Nuclei (%) [5]: 13% and 10%
- Population Tubulin-Different-Phenotype (%) [5]: 23% and 29%
- Total Cell Count [5]: 237 and 239
- Population Apoptotic (%) [6]: 82% and 60%
- Population Fragmented Nuclei (%) [6]: 14%
- Population Healthy Nuclei (%) [6]: 30% and 39%
- Population Hoechst High Intensity Objects (%) [6]: 0%
- Population Membrane Permeable-Phenotype (%) [6]: 19% and 12%
- Population Mitochondria Different-Phenotype (%) [6]: 22% and 15%
- Population Mitotic Cells (%) [6]: 17% and 39%
- Population Normal (%) [6]: 100% and 99%
- Population Pyknosed Nuclei (%) [6]: 54% and 45%
- Population Tubulin-Different-Phenotype (%) [6]: 80% and 78%
- Total Cell Count [6]: 117 and 218
